Results: ChEMBL document CHEMBL1158832, “Bioactive tetrahydrofuran lignans from Peperomia dindygulensis” (J Nat Prod, 2005)
In brackets after ≈: the same amount, converted by molar mass.

How the values were obtained:
P-glycoprotein (ABCB1) [1] = biological target: T1, P-glycoprotein (ABCB1) (Homo sapiens, UniProt P08183); assay: Inhibition of P-glycoprotein-mediated multidrug resistance in adriamycin-resistant human A2780 cells assessed as calcein accumulation at 2.5 ug/ml after 15 mins relative to verapamil; type: cell-based; conditions: probe calcein
T1 sequence (P08183 whole entry): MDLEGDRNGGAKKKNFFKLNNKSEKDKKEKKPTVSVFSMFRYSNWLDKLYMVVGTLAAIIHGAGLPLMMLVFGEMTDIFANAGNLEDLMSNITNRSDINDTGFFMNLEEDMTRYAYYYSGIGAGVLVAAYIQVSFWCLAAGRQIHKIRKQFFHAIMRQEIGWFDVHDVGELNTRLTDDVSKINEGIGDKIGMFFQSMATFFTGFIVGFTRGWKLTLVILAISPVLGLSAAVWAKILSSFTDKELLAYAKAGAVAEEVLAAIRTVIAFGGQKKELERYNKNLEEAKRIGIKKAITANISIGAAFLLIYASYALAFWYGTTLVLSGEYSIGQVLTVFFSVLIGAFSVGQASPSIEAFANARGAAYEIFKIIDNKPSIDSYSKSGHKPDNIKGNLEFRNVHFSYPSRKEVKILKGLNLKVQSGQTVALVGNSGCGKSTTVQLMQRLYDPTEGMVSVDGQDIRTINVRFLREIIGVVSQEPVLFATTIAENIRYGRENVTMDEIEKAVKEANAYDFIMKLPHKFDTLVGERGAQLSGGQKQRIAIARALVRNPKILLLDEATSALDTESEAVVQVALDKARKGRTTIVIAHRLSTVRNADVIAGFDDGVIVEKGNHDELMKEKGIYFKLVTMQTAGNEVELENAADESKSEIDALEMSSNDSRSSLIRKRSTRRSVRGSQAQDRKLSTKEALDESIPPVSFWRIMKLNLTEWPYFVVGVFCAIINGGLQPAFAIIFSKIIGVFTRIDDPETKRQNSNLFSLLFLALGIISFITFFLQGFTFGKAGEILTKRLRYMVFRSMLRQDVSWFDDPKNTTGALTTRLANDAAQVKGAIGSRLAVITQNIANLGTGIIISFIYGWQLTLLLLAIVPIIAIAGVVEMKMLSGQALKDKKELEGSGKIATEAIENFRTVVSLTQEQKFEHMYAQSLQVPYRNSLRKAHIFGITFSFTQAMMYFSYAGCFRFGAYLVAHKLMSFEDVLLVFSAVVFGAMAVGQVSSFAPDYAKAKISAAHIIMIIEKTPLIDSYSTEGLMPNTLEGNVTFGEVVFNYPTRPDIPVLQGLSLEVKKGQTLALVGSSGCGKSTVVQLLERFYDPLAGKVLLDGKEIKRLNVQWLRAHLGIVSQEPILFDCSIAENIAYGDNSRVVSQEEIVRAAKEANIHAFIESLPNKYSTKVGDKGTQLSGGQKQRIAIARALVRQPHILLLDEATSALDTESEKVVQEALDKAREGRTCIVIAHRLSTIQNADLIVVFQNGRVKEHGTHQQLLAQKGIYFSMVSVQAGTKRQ

HepG2 = assay: Cytotoxicity against human HepG2 cells after 48 hrs by WST8 assay; type: functional, cell-based; conditions: HepG2, 48 h
In short: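 About 5000 cells per well, preincubated 24 h at 37 °C in 5% CO2. Cells kept in D-MEM with 10% FBS and 80 µg/mL kanamycin. Samples were added in DMSO and incubated a further 48 h. WST-8 formazan was read at 450 nm, viability was plotted against concentration, and IC50 was taken as the concentration giving 50% growth inhibition.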

P-glycoprotein (ABCB1) [2] = biological target: T1, P-glycoprotein (ABCB1); assay: Inhibition of P-glycoprotein-mediated multidrug resistance in adriamycin-resistant human A2780 cells assessed as calcein accumulation at 25 ug/ml after 15 mins relative to control; type: cell-based; conditions: probe calcein, values are per cent of control
WI-38 VA13 = assay: Cytotoxicity against human VA13 cells after 48 hrs by WST8 assay; type: functional, cell-based; conditions: WI-38 VA13, 48 h
In short: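 VA-13 cells grown in RITC 80-7 with 10% FBS; ca. 5000 cells/well preincubated 24 h at 37 °C, 5% CO2, then compounds in DMSO added for 48 h. WST-8 added, formazan read at 450 nm; IC50 taken as 50% growth inhibition from viability-versus-concentration plot.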

P-glycoprotein (ABCB1) [3] = biological target: T1, P-glycoprotein (ABCB1); assay: Inhibition of P-glycoprotein-mediated multidrug resistance in adriamycin-resistant human A2780 cells assessed as calcein accumulation at 25 ug/ml after 15 mins relative to verapamil; type: cell-based; conditions: probe calcein
P-glycoprotein (ABCB1) [4] = biological target: T1, P-glycoprotein (ABCB1); assay: Inhibition of P-glycoprotein-mediated multidrug resistance in adriamycin-resistant human A2780 cells assessed as calcein accumulation at 0.25 ug/ml after 15 mins relative to control; type: cell-based; conditions: probe calcein, values are per cent of control
P-glycoprotein (ABCB1) [5] = biological target: T1, P-glycoprotein (ABCB1); assay: Inhibition of P-glycoprotein-mediated multidrug resistance in adriamycin-resistant human A2780 cells assessed as calcein accumulation at 0.25 ug/ml after 15 mins relative to verapamil; type: cell-based; conditions: probe calcein
P-glycoprotein (ABCB1) [6] = biological target: T1, P-glycoprotein (ABCB1); assay: Inhibition of P-glycoprotein-mediated multidrug resistance in adriamycin-resistant human A2780 cells assessed as calcein accumulation at 2.5 ug/ml after 15 mins relative to control; type: cell-based; conditions: probe calcein, values are per cent of control
A549 [7] = assay: Cytotoxicity against human A549 cells after 24 hrs by MTT assay; type: functional, cell-based
In short: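 A549 cells, 2 × 10^4/well seeded the day before, exposed to test compounds 24 h; MTT 500 µg/mL pulsed for the final 4 h, formazan dissolved in 10% SDS overnight, A595. Viability as (sample − background)/(control − background) × 100.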

A549 [8] = assay: Antiinflammatory activity against human A549 cells assessed as inhibition of IL-1-alpha-induced ICAM1 expression; type: functional, cell-based
In short: (§1)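 A549 cells, 2 × 10^4/well seeded the day before, preincubated 1 h ± test compounds, then stimulated with IL-1α (1 ng/mL) or TNF-α (10 ng/mL) for 6 h. Fixed in 1% paraformaldehyde, mouse anti-human ICAM-1 then peroxidase anti-mouse IgG; o-phenylenediamine/H2O2 substrate, pH 5.3, 20 min 37 °C, A415. Expression as % of stimulated minus unstimulated absorbance.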

A549 [9] = assay: Antiinflammatory activity against human A549 cells assessed as inhibition of TNF-alpha-induced ICAM1 expression; type: functional, cell-based; in short: as §1

inhibition at 0.25 h, 2.5 ug/ml (P-glycoprotein (ABCB1) [1]) [%]	response, % of control at 0.25 h, 25 ug/ml (P-glycoprotein (ABCB1) [2]) [%]	inhibition at 0.25 h, 25 ug/ml (P-glycoprotein (ABCB1) [3]) [%]	response, % of control at 0.25 h, 0.25 ug/ml (P-glycoprotein (ABCB1) [4]) [%]	inhibition at 0.25 h, 0.25 ug/ml (P-glycoprotein (ABCB1) [5]) [%]	response, % of control at 0.25 h, 2.5 ug/ml (P-glycoprotein (ABCB1) [6]) [%]	IC50 (A549 [8]) [µM]	IC50 (A549 [9]) [µM]	SMILES	IC50 (HepG2) [µg/mL]	IC50 (WI-38 VA13) [µg/mL]	Activity (A549 [7])
								COc1ccc(-c2cc(=O)c3c(O)cc(OC)cc3o2)cc1 [APIGENIN DIMETHYLETHER]		38.9 (≈ 130 µM)	
								O=C1CCCC(=O)C1C(=O)CCc1ccccc1		40.5 (≈ 166 µM)	
110	138	107	97	110	105	189	105	COc1cc([C@@H]2O[C@H](c3cc(OC)c4c(c3)OCO4)[C@@H](COC(C)=O)[C@@H]2CO)cc(OC)c1OC			Not toxic
99	101	78	88	100	95	84.4	38.6	COc1cc([C@@H]2O[C@H](c3cc(OC)c4c(c3)OCO4)[C@@H](COC(C)=O)[C@@H]2COC(C)=O)cc(OC)c1O		47.4 (≈ 91.4 µM)	Not toxic
89	94	72	76	86	85			COc1cc([C@H]2O[C@@H](c3cc(OC)c4c(c3)OCO4)[C@@H](COC(C)=O)[C@@H]2CO)cc2c1OCO2			
								COc1cc([C@H]2O[C@H](c3cc(OC)c4c(c3)OCO4)[C@@H](COC(C)=O)[C@@H]2CO)cc2c1OCO2		36.2 (≈ 76.3 µM)	

SMILES	inhibition at 0.25 h, 2.5 ug/ml (P-glycoprotein (ABCB1) [1]) [%]	response, % of control at 0.25 h, 25 ug/ml (P-glycoprotein (ABCB1) [2]) [%]	inhibition at 0.25 h, 25 ug/ml (P-glycoprotein (ABCB1) [3]) [%]	response, % of control at 0.25 h, 0.25 ug/ml (P-glycoprotein (ABCB1) [4]) [%]	inhibition at 0.25 h, 0.25 ug/ml (P-glycoprotein (ABCB1) [5]) [%]	response, % of control at 0.25 h, 2.5 ug/ml (P-glycoprotein (ABCB1) [6]) [%]	IC50 (A549 [8]) [µM]	IC50 (A549 [9]) [µM]	IC50 (HepG2) [µg/mL]	IC50 (WI-38 VA13) [µg/mL]	Activity (A549 [7])
CC(C)[C@@H](C)/C=C/[C@@H](C)[C@H]1CC[C@H]2[C@@]3(O)C=C[C@@]4(O)C[C@@H](O)CC[C@]4(C)[C@H]3CC[C@]12C	111	95	73	97	109	106			47.9 (≈ 111 µM)	48.1 (≈ 112 µM)	
